# PG9 binder: binders of HIV-1 gp120 antibody PG9, primary screen, biochemical, TR-FRET; HIV-1 gp120 / PG9 antibody interaction; TR-FRET gp120-PG9 antibody binding; inhibition, % at 6.7 µM; 360,000 compounds, 0.43% hits; in the data active = inhibition above about 8.5%
# Neddylation inh: inhibitors of cullin neddylation, primary screen, biochemical, TR-FRET, uHTS, NAE and Ubc12 | AID 651699, 2012 | 360,000 compounds, 0.58% hits | calls only at 25 µM | NEDD8-conjugating enzyme Ubc12 (Homo sapiens) + NEDD8-activating enzyme E1 regulatory …; in the data active = inhibition above about 36%
# NR2E3 ag-1: inhibitors of NR2E3-RetCOR corepressor binding, primary screen, NR2E3 agonist project, biochemical, TR-FRET, GST-NR2E3, biotin-RetCOR; 320,000 compounds, 0.12% hits; AID 2300, 2010; 1536-well; Photoreceptor-specific nuclear receptor (Homo sapiens), Q9Y5X4; inhibition of corepressor binding, % at 4.78 µM;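 active = percent inhibition above the cutoff of mean plus 3 SD of all tested compounds, set per screening campaign, cut at about 20% in these data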;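 note: 0% = DMSO wells and 100% = biotin wells as full block of FRET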
# Target sequence (Q9Y5X4 whole entry, looked up): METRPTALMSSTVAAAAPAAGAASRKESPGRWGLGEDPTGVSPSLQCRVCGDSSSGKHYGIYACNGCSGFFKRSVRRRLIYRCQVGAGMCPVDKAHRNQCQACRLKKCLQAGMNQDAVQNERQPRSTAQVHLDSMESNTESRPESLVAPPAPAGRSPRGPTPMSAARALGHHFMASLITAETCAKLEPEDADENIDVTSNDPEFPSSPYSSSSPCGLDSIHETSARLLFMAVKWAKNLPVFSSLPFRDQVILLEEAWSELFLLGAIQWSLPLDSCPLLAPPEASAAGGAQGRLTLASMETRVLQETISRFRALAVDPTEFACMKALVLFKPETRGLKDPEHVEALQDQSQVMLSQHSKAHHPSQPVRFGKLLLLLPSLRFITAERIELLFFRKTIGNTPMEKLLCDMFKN
#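 System: GST-NR2E3 and biotin-RetCOR proteins; probe or stimulus: 7 nM biotin-RetCOR; doses: compound at 4.8 µM, single dose; schedule: Compound–protein incubation for 5 h at 4 °C; detection: time-resolved FRET; read-out: percent inhibition; controls: biotin wells as high control, 0.6% DMSO wells as low control; format: 1536-well plates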
# NR2E3 ag-2: NR2E3 agonists in two-hybrid cells, primary screen, cell-based, luminescence, CHO-S, Gal4-NCOR/VP16-NR2E3 | Photoreceptor-specific nuclear receptor (Homo sapiens), Q9Y5X4 | luciferase | inhibition of corepressor binding, % at 3.98 µM | 360,000 compounds, 0.35% hits | AID 602229, 2012;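 active = inhibition above the mean of all tested compounds plus 3 SD, cut at about 70% in these data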;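 note: 0% = DMSO with NR2E3 transfected cells and 100% = cells lacking NR2E3 construct; higher means lower luciferase signal from less NR2E3 corepressor binding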
# NR1D1 modulator: modulators of Rev-erb alpha DNA binding, primary screen, biochemical, FITC-DNA, fluorescence polarization, uHTS. Rev-erbα–FITC-DNA binding, 90 min. 370,000 compounds, 0.79% hits. Nuclear receptor subfamily 1 group D member 1 (Homo sapiens), P20393. activity, % at 10 µM;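 active = activity above about 14%, limit read from the data; passing the limit was not always enough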;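 note: 0% = DMSO wells with 35 nM protein and 100% = DMSO wells with 750 nM protein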
# PG9 bind confirm: binders of anti-gp120 antibody PG9, confirmation, biochemical, TR-FRET; shares compounds with PG9 binder; inhibition, % at 6.7 µM; 1,500 compounds, 90% hits; TR-FRET PG9 antibody binding; in the data active = inhibition above about 9%
# PGV04 counter: binders of control antibody PGV04, counter-screen for PG9 antibody binder project, biochemical, TR-FRET, distinct HIV envelope site; shares compounds with PG9 binder; TR-FRET PGV04 antibody-gp120 binding; inhibition, % at 6.7 µM; 1,500 compounds, 95% hits; in the data active = inhibition above about 9.5%
# Rev-erbA confirm: modulators of Rev-erb alpha DNA binding, confirmation, biochemical, FITC-DNA, fluorescence polarization, single point; shares compounds with NR1D1 modulator; 3,000 compounds, 61% hits; 90 min; activation, % at 25 µM;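 active = activation at or above a set limit, or at least 3 SD above the negative control mean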;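 note: 0% = 35 nM protein with DMSO and 100% = 750 nM protein high control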
# RORg counter: modulation of RORgamma DNA binding, dose response, counter-screen for Rev-erb alpha modulator project, biochemical, fluorescence polarization, FITC-DNA; AID 1259320, 2017; purified RORgamma protein-FITC-DNA binding; IC50, µM; shares compounds with NR1D1 modulator; 910 compounds, 8% hits;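 active = Compounds whose fitted half-maximal concentration for disrupting protein-DNA binding is below 10 micromolar; the record names Rev-erb in its text, so the target is in doubt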
# * marks the source's active call; other numbers are inactive results; i = inactive; . = not tested or not shown. Only some compounds are listed: those with a hit (about 2% of all), similar ones and a draw of the others.
SMILES,PG9 binder,Neddylation inh,NR2E3 ag-1,NR2E3 ag-2,NR1D1 modulator,PG9 bind confirm,PGV04 counter,Rev-erbA confirm,others
CC(=O)N1CCc2cc(S(=O)(=O)Nc3ccc(C)cc3)ccc21,1,i,-2,-34,4,.,.,.,
CCc1cc2cc(C(=O)N3CCN(c4ccccc4)CC3)sc2s1,20*,i,2,8,6,36*,40*,.,
COc1ccc(N(C(=O)c2snc(C(N)=O)c2N)C(C(=O)NC2CCCC2)c2ccc(F)cc2)c(OC)c1 (centres undefined),-1,.,5,-8,2,.,.,.,
O=C(COC(=O)c1cn(-c2ccccc2)nc1-c1ccc(F)cc1)Nc1ncc(Cl)cc1Cl,0,i,1,-31,5,.,.,.,
Cn1c(NC(=O)c2cccc(Cn3cc(Cl)cn3)c2)nc2ccccc21,51*,i,1,-121,25*,37*,53*,1,
Cc1ccc2nc(SCC(=O)NCc3cccs3)c(C#N)cc2c1,15*,i,0,-1,47*,37*,49*,22*,
Cc1ccc(Cl)cc1-n1c(SCC(=O)NCCC2=CCCCC2)nc2n[nH]c(C)c2c1=N,14*,i,-1,-21,29*,15*,20*,15,
N#Cc1ccc(CSc2nnc(NC(=O)c3ccc4ncsc4c3)s2)cc1,32*,i,i,-27,60*,30*,48*,23*,
CCC(CC)COC(=O)C1=C(C)NC(=O)NC1c1cc(OC)ccc1OC (centres undefined),-1,i,-1,-21,7,.,.,.,
O=C(OC12CCCN(C1)/C(=C/c1ccc(Cl)cc1)C2)c1ccco1 (centres undefined),.,.,.,.,0,.,.,.,
COc1ccccc1NC(=O)C1CCCN(S(=O)(=O)c2ccc3[nH]c(=O)ccc3c2)C1 (centres undefined),0,i,1,-26,-2,.,.,.,
Brc1cc(Br)c2nc3c(cc2c1)CCC3,52*,i,18,-39,33*,58*,66*,23*,
COc1ccc(OC)c(NC(=O)CSc2nc3scc(C)c3c(=O)[nH]2)c1,0,i,1,-20,-4,.,.,.,
Cc1ccc(-c2nc3ncccc3o2)cc1NC(=O)c1cc2ccccc2o1,8.9*,i,1,-25,19*,12*,35*,0,
COc1cccc(C(=O)Nc2ccc3c(C)cc(=O)oc3c2)c1,9.7*,i,.,-172,20*,21*,31*,0,
Cc1ccc(S(=O)(=O)N(C)Cc2cc3cc(C)ccc3[nH]c2=O)cc1,17*,i,3,-6,9,28*,44*,.,
CCn1c(CN2CCOCC2)nnc1SCC(=O)Nc1ccccc1Cl,3,i,1,-9,3,.,.,.,
CCCOc1ccc(C(=O)Nc2nc(C)c(Cc3ccc4c(c3)OCO4)s2)cc1,61*,i,0,-8,128*,25*,31*,83*,RORg counter=>40
CC(=O)c1cc(-c2ccccc2)n(CC(=O)NCc2cccs2)c1C,12*,i,-3,5,14,14*,22*,.,
COc1ccc(-c2cn3cccnc3n2)cc1NC(=O)c1cc(OC)c(OC)c(OC)c1,1,.,4,-10,5,.,.,.,
